# Data as given in ChEMBL document CHEMBL1142917, “Synthesis and structure-antibacterial activity relationship investigation of isomeric 2,3,5-substituted perhydropyrrolo[3,4-d]isoxazole-4,6-diones” (2007).
# Legend:
# [1] = system: Enterococcus faecalis; experiment: Antibacterial activity against Enterococcus faecalis ATCC 29212 by broth microdilution method; assay type: functional
# In short: (§1)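 NCCLS broth microdilution in Mueller–Hinton broth, DMSO stocks. Twofold series of 1600 to 0.39 μg/ml, or 1000 to 0.975 μg/ml for some compounds. Inoculum set to 0.5 McFarland (1×10^8 CFU/ml), diluted 1/10, giving 5×10^5 CFU/ml per well. Plates incubated 16-20 h at 35 °C. MIC taken as the lowest concentration preventing visible growth. Ampicillin reference.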
# [2] = system: Staphylococcus aureus; experiment: Antibacterial activity against Staphylococcus aureus ATCC 25923 by broth microdilution method; assay type: functional; in short: as §1
Structure (SMILES),MIC [1],MIC [2]
COc1cc([C@H]2[C@@H]3C(=O)N(C)C(=O)[C@@H]3ON2C)ccc1OCc1ccccc1 (relative stereo),650 µM,330 µM
CN1O[C@H]2C(=O)N(c3ccccc3)C(=O)[C@H]2[C@@H]1c1ccccc1 (relative stereo),1620 µM,410 µM
CN1C(=O)[C@H]2[C@@H](c3ccccc3)N(C)O[C@H]2C1=O (relative stereo),1620 µM,810 µM
CN1O[C@H]2C(=O)N(c3ccccc3)C(=O)[C@H]2[C@@H]1c1cccc(Br)c1 (relative stereo),520 µM,130 µM
CC1(C)S[C@@H]2[C@H](NC(=O)[C@H](N)c3ccccc3)C(=O)N2[C@H]1C(=O)O [AMPICILLIN],2 µM,2 µM
COc1ccc([C@@H]2[C@@H]3C(=O)N(C)C(=O)[C@@H]3ON2C)cc1 (relative stereo),> 5790 µM,5790 µM
CN1C(=O)[C@@H]2[C@@H](ON(C)[C@H]2c2ccc([N+](=O)[O-])cc2)C1=O,5490 µM,2750 µM
CN1O[C@H]2C(=O)N(c3ccccc3)C(=O)[C@H]2[C@H]1c1ccc(Br)cc1 (relative stereo),520 µM,120 µM
COc1ccc([C@H]2[C@@H]3C(=O)N(C)C(=O)[C@@H]3ON2C)cc1 (relative stereo),> 5790 µM,1450 µM
CN1C(=O)[C@@H]2[C@@H](ON(C)[C@H]2c2ccc(Br)cc2)C1=O (relative stereo),620 µM,310 µM
CN1C(=O)[C@H]2[C@@H](c3ccc(N(C)C)cc3)N(C)O[C@H]2C1=O (relative stereo),1380 µM,1380 µM
CN1O[C@H]2C(=O)N(c3ccccc3)C(=O)[C@H]2[C@H]1c1ccc([N+](=O)[O-])cc1,710 µM,570 µM
CN1C(=O)[C@H]2[C@@H](c3ccc(Br)cc3)N(C)O[C@H]2C1=O (relative stereo),1230 µM,2460 µM
CN1C(=O)[C@H]2[C@@H](c3cccc(Br)c3)N(C)O[C@H]2C1=O (relative stereo),620 µM,1230 µM
COc1ccc([C@@H]2[C@@H]3C(=O)N(c4ccccc4)C(=O)[C@@H]3ON2C)cc1 (relative stereo),1180 µM,590 µM
CN1O[C@H]2C(=O)N(c3ccccc3)C(=O)[C@H]2[C@H]1c1cccc(Br)c1 (relative stereo),650 µM,320 µM
CN1C(=O)[C@@H]2[C@@H](ON(C)[C@H]2c2ccc(N(C)C)cc2)C1=O (relative stereo),5530 µM,1380 µM
CN1O[C@H]2C(=O)N(c3ccccc3)C(=O)[C@H]2[C@@H]1c1ccc([N+](=O)[O-])cc1,280 µM,570 µM
COc1ccc([C@H]2[C@@H]3C(=O)N(c4ccccc4)C(=O)[C@@H]3ON2C)cc1 (relative stereo),1180 µM,1180 µM
CN1C(=O)[C@H]2[C@@H](c3cccc(Cl)c3)N(C)O[C@H]2C1=O (relative stereo),2850 µM,1430 µM
COc1cc([C@@H]2[C@@H]3C(=O)N(c4ccccc4)C(=O)[C@@H]3ON2C)ccc1OCc1ccccc1,> 3600 µM,3600 µM
CN1C(=O)[C@H]2[C@@H](c3ccc([N+](=O)[O-])cc3)N(C)O[C@H]2C1=O,690 µM,1370 µM
COc1cc([C@@H]2[C@@H]3C(=O)N(C)C(=O)[C@@H]3ON2C)ccc1OCc1ccccc1 (relative stereo),130 µM,130 µM

Structure (SMILES),MIC [1],MIC [2]
CN1C(=O)[C@@H]2[C@@H](ON(C)[C@H]2c2cccc(Cl)c2)C1=O (relative stereo),1430 µM,710 µM
CN1O[C@H]2C(=O)N(c3ccccc3)C(=O)[C@H]2[C@H]1c1ccc(Cl)cc1,730 µM,360 µM
CCN(CC)c1ccc([C@H]2[C@@H]3C(=O)N(C)C(=O)[C@@H]3ON2C)cc1 (relative stereo),630 µM,630 µM
Cc1ccc([C@H]2[C@@H]3C(=O)N(C)C(=O)[C@@H]3ON2C)cc1 (relative stereo),6150 µM,3070 µM
CN1C(=O)[C@@H]2[C@@H](ON(c3ccccc3)[C@H]2c2ccc(N(C)C)cc2)C1=O (relative stereo),1140 µM,280 µM
CCN(CC)c1ccc([C@H]2[C@@H]3C(=O)N(c4ccccc4)C(=O)[C@@H]3ON2C)cc1,4220 µM,4220 µM
CN1C(=O)[C@H]2[C@@H](c3ccc(N(C)C)cc3)N(c3ccccc3)O[C@H]2C1=O (relative stereo),280 µM,280 µM
Cc1ccc([C@@H]2[C@@H]3C(=O)N(C)C(=O)[C@@H]3ON2C)cc1 (relative stereo),> 6150 µM,6150 µM
CN1C(=O)[C@@H]2[C@@H](ON(C)[C@H]2c2ccccc2)C1=O (relative stereo),1020 µM,510 µM
CN1O[C@H]2C(=O)N(c3ccccc3)C(=O)[C@H]2[C@@H]1c1ccc(Br)cc1 (relative stereo),520 µM,130 µM
CN(C)c1ccc([C@H]2[C@@H]3C(=O)N(c4ccccc4)C(=O)[C@@H]3ON2C)cc1,710 µM,360 µM
CCN(CC)c1ccc([C@@H]2[C@@H]3C(=O)N(c4ccccc4)C(=O)[C@@H]3ON2C)cc1 (relative stereo),660 µM,330 µM
CN1O[C@H]2C(=O)N(c3ccccc3)C(=O)[C@H]2[C@H]1c1ccccc1 (relative stereo),5190 µM,> 5190 µM
CN1C(=O)[C@@H]2[C@@H](ON(C)[C@H]2c2ccc(Cl)cc2)C1=O,1430 µM,1430 µM
CN1O[C@H]2C(=O)N(c3ccccc3)C(=O)[C@H]2[C@@H]1c1ccc(Cl)cc1,1170 µM,1170 µM
COc1cc([C@H]2[C@@H]3C(=O)N(c4ccccc4)C(=O)[C@@H]3ON2C)ccc1OCc1ccccc1,1130 µM,280 µM
Cc1ccc([C@@H]2[C@@H]3C(=O)N(c4ccccc4)C(=O)[C@@H]3ON2C)cc1 (relative stereo),3100 µM,3100 µM
CCN(CC)c1ccc([C@@H]2[C@@H]3C(=O)N(C)C(=O)[C@@H]3ON2C)cc1 (relative stereo),80 µM,80 µM
CN1C(=O)[C@H]2[C@@H](c3ccc(Cl)cc3)N(C)O[C@H]2C1=O,1430 µM,1430 µM
CN(C)c1ccc([C@@H]2[C@@H]3C(=O)N(c4ccccc4)C(=O)[C@@H]3ON2C)cc1,> 4550 µM,4550 µM
CN1C(=O)[C@@H]2[C@@H](ON(C)[C@H]2c2cccc(Br)c2)C1=O (relative stereo),1230 µM,620 µM
Cc1ccc([C@H]2[C@@H]3C(=O)N(c4ccccc4)C(=O)[C@@H]3ON2C)cc1 (relative stereo),1240 µM,620 µM
